Active and inactive are the calls of the source. No cut-off for these calls is given here.
What was measured:
[1] = target: Ribosomal protein S6 kinase alpha-1 (Homo sapiens, UniProt Q15418); test: Inhibition of human RSK1 in presence of ATP
[2] = target: T1, Protein kinase C gamma type (Homo sapiens, UniProt P05129); test: Inhibition of human PKCgamma assessed as inhibition constant in presence of ATP
[3] = target: Proto-oncogene tyrosine-protein kinase Src (Homo sapiens, UniProt P12931); test: Inhibition of human SRC assessed as inhibition constant in presence of ATP
Panc 02.03 = test: Antiproliferative activity against human Panc 02.03 cells assessed as inhibition of cell proliferation incubated for 3 days by CellTiter-Glo Luminescent Cell Viability Assay; assay type: functional, cell-based; conditions: Panc 02.03, 72 h
Procedure, shortened: (§1)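 Cells of each line were plated in 384-well plates on day 1 and exposed to compound from day 2 for 3 days. On day 5 all medium was aspirated. Viable cell number was read by CellTiter-Glo luminescence, which quantifies cellular ATP.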

SK-BR-3 = test: Antiproliferative activity against human SK-BR-3 cells assessed as inhibition of cell proliferation incubated for 3 days by CellTiter-Glo Luminescent Cell Viability Assay; assay type: functional, cell-based; conditions: SK-BR-3, 72 h; procedure, shortened: as §1
[4] = target: Tyrosine-protein kinase Yes (Homo sapiens, UniProt P07947); test: Inhibition of human YES1 in presence of ATP by cellular assay
T84 = test: Antiproliferative activity against human T84 cells assessed as inhibition of cell proliferation incubated for 3 days by CellTiter-Glo Luminescent Cell Viability Assay; assay type: functional, cell-based; conditions: T84, 72 h; procedure, shortened: as §1
[5] = Antiproliferative activity against human PL45 cells assessed as inhibition of cell proliferation incubated for 3 days by CellTiter-Glo Luminescent Cell Viability Assay; assay type: functional, cell-based; conditions: PL45, 72 h; procedure, shortened: as §1
MIA PaCa-2 = test: Antiproliferative activity against human MIA PaCa-2 cells assessed as inhibition of cell proliferation incubated for 3 days by CellTiter-Glo Luminescent Cell Viability Assay; assay type: functional, cell-based; conditions: MIA PaCa-2, 72 h
Procedure, shortened: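 Cancer cell lines seeded in 384-well plates on day 1; compound added on day 2 and incubated 3 days. On day 5 media aspirated and viable cells quantified by ATP content using CellTiter-Glo luminescence; dose-dependent proliferation effects determined.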

HCT-116 [6] = test: Antitumor activity against human HCT-116 cells xenografted in nude mouse assessed as tumor growth inhibition at 7.5 mg/kg, po administered twice daily for 9 to 18 days relative to control; assay type: functional; conditions: time 9-18 day, read-out: TGI
HEK293 = test: Inhibition of YFP/YFP variant coding sequence fused Mnk1/p38alpha (unknown origin) expressed in HEK293 cells incubated for 8 to 24 hrs by fluorescence based analysis; assay type: cell-based; conditions: Homo sapiens, time 8-24 hrs
[7] = Drug concentration in nude mouse plasma xenografted with human HCT-116 cells at 3.3 mg/kg administered via pump for 9 days by LC-MS/MS analysis; assay type: ADME, organism-based; conditions: time 9 day
[8] = target: Ribosomal protein S6 kinase alpha-2 (Homo sapiens, UniProt Q15349); test: Inhibition of human RSK3 assessed as inhibition constant in presence of ATP
[9] = target: T2, cGMP-dependent protein kinase 1 (Homo sapiens, UniProt Q13976); test: Inhibition of human PRKG1 in presence of ATP
T2 sequence (Q13976 whole entry): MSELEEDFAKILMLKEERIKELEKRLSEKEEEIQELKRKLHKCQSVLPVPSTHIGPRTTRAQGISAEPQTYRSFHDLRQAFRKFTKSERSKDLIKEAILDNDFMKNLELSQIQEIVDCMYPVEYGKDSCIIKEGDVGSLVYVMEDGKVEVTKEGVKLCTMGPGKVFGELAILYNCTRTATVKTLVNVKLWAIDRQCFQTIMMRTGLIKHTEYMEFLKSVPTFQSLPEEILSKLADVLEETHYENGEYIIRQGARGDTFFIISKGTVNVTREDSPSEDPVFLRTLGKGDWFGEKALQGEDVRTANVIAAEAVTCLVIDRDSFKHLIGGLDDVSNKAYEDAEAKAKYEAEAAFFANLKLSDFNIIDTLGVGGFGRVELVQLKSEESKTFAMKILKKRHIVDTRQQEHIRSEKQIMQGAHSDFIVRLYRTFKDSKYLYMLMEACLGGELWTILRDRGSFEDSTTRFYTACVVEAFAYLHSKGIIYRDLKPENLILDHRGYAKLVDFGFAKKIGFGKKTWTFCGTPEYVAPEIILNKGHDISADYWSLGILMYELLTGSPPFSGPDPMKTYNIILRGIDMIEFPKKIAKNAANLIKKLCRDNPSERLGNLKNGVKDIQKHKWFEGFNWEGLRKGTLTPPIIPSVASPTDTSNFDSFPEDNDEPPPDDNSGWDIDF

[10] = target: Protein kinase C beta type (Homo sapiens, UniProt P05771); test: Inhibition of human PKCbeta1 in presence of ATP relative to control; conditions: concentration not given here
NCI-H1703 = test: Antiproliferative activity against human NCI-H1703 cells assessed as inhibition of cell proliferation incubated for 3 days by CellTiter-Glo Luminescent Cell Viability Assay; assay type: functional, cell-based; conditions: NCI-H1703, 72 h; procedure, shortened: as §1
HCT-116 [11] = test: Downregulation of camptothecin-induced p53 level in human HCT-116 cells at 1 uM preincubated with compound for 15 mins followed by camptothecin stimulation and measured after 20 hrs by Western blot analysis; assay type: functional, cell-based; conditions: time 20.25 hrs
[12] = Inhibition of NF-kappaB signaling in HEK293T cells preincubated with compound for 0.5 hrs followed by TNFalpha stimulation and measured after 7 hrs by Steady-Glo luciferase assay; assay type: cell-based; conditions: Homo sapiens, HEK-293T
PaTu 8988t = test: Antiproliferative activity against human PaTu 8988t cells assessed as inhibition of cell proliferation incubated for 3 days by CellTiter-Glo Luminescent cell viability assay; assay type: functional, cell-based; conditions: 72 h; procedure, shortened: as §1
DLD-1 = test: Antiproliferative activity against human DLD-1 cells assessed as inhibition of cell proliferation incubated for 3 days by CellTiter-Glo Luminescent Cell Viability Assay; assay type: functional, cell-based; conditions: DLD-1, 72 h
Procedure, shortened: (§2)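 Cancer cell lines seeded in 384-well plates on day 1; compound added on day 2 and left for 3 days. On day 5 all medium was aspirated, and viable cells were quantified by CellTiter-Glo luminescence, which measures cellular ATP. Dose-dependent effects on proliferation were determined.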

[13] = Inhibition of YFP/YFP variant coding sequence fused p53/Pin1 (unknown origin) expressed in HEK293 cells incubated for 8 to 24 hrs by fluorescence based analysis; assay type: cell-based, Homo sapiens
Calu-1 = test: Antiproliferative activity against human Calu-1 cells assessed as inhibition of cell proliferation incubated for 3 days by CellTiter-Glo Luminescent Cell Viability Assay; assay type: functional, cell-based; conditions: Calu-1, 72 h; procedure, shortened: as §2
HCT-116 [14] = test: Antitumor activity against human HCT-116 cells xenografted in nude mouse assessed as reduction in BAD phosphorylation at S136 residue at 15 to 150 mg/kg/day administered via pump for 18 hrs by Reverse-Phase protein array analysis; assay type: functional, organism-based; conditions: dose 15-150 mg/kg/day
[15] = target: T1, Protein kinase C gamma type; test: Inhibition of human PKCgamma in presence of ATP
HCC1395 = test: Antiproliferative activity against human HCC1395 cells assessed as inhibition of cell proliferation incubated for 3 days by CellTiter-Glo Luminescent Cell Viability Assay; assay type: functional, cell-based; conditions: HCC1395, 72 h; procedure, shortened: as §2

Chain of Tyrosine-protein kinase Yes (P07947 whole entry): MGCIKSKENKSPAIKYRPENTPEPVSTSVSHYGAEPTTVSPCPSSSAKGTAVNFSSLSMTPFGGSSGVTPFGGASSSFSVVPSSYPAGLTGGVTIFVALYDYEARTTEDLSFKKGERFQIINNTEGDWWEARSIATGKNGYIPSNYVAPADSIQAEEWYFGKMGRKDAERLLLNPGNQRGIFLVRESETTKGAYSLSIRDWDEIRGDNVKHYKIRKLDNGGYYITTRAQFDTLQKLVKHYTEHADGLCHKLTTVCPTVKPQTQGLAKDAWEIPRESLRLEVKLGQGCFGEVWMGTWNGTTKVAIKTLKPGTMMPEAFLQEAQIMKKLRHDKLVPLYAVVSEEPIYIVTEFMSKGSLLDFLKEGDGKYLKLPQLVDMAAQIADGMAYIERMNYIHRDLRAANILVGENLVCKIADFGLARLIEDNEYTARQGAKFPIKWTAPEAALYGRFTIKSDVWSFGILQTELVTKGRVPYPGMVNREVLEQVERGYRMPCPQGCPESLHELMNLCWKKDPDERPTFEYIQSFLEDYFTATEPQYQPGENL
Chain of Proto-oncogene tyrosine-protein kinase Src (P12931 2-536 limits assumed): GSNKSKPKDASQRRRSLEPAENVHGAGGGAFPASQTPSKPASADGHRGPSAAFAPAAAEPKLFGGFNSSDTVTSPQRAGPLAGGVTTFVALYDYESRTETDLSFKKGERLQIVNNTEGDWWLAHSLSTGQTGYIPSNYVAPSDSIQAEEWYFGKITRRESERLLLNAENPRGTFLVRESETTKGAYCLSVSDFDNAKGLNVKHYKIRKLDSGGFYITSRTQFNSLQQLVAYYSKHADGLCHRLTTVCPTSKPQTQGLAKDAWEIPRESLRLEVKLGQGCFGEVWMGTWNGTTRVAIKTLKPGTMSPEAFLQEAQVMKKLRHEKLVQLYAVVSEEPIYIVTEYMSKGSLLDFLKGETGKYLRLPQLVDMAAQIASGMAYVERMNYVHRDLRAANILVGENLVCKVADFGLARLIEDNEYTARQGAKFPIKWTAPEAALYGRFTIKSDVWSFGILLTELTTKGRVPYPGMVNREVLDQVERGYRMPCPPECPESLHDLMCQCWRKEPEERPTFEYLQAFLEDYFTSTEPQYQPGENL
Chain of Ribosomal protein S6 kinase alpha-1 (Q15418 whole entry): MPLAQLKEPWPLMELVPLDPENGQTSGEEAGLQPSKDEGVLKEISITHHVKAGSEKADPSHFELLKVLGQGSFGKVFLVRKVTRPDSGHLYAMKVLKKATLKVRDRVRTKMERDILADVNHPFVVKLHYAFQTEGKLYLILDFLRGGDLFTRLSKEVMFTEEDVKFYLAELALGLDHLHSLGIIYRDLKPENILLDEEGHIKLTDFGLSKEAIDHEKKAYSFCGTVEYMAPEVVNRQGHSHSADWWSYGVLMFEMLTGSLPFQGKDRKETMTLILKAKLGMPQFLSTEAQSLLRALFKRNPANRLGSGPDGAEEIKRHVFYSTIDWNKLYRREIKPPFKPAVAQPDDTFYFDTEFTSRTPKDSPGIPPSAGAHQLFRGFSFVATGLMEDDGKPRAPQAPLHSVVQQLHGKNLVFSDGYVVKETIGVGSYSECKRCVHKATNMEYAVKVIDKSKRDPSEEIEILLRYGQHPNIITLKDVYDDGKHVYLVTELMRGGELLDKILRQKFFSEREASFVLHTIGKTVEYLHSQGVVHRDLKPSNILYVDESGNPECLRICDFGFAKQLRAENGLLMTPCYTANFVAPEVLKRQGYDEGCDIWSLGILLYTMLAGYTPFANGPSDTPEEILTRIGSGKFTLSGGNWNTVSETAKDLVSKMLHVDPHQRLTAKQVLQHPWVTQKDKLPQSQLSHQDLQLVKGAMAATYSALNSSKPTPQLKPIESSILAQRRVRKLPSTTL
Chain of Ribosomal protein S6 kinase alpha-2 (Q15349 whole entry): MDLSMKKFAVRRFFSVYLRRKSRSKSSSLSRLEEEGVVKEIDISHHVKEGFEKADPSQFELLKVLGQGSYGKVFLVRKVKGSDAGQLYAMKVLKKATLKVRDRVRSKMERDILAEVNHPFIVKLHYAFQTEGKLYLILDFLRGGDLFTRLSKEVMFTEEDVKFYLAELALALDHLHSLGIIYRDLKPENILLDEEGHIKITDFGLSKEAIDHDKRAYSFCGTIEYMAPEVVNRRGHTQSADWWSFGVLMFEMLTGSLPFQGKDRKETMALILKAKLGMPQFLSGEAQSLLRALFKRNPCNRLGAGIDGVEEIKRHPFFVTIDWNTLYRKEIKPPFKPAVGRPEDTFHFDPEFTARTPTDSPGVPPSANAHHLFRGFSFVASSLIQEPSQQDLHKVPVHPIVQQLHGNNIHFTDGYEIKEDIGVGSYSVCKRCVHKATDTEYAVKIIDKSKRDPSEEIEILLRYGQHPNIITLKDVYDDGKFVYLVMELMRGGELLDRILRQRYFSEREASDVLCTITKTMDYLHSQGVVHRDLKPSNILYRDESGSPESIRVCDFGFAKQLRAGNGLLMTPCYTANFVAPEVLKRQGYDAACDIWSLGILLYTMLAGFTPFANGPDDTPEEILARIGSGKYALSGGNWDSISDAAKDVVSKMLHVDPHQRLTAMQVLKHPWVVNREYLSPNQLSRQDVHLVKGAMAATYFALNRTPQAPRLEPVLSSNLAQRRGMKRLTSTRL
Chain of Protein kinase C beta type (P05771 2-671 limits assumed): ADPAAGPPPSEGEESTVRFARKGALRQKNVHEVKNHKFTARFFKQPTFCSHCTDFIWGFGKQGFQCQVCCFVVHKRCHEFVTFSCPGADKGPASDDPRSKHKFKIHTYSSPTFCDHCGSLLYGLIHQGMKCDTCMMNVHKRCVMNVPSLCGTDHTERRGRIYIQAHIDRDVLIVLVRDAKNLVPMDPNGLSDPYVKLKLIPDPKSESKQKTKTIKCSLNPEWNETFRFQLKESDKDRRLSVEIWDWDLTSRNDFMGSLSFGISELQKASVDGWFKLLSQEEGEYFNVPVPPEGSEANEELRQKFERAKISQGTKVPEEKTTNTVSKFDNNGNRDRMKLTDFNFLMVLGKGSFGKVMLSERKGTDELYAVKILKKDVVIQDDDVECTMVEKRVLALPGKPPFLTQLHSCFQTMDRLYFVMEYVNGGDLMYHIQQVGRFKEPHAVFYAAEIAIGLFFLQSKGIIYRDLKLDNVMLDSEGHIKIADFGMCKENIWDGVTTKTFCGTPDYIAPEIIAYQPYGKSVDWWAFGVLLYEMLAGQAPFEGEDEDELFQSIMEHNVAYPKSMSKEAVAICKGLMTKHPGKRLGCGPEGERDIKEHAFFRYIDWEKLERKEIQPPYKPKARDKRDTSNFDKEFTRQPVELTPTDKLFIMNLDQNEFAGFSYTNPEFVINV

Structure (SMILES): Cc1nc(Nc2n[nH]c3c2CN(C(=O)N[C@H](CN(C)C)c2ccccc2)C3(C)C)c2sccc2n1 [PF-03758309]
- IC50 [1]: 2 nM
- Ki [2]: 43 nM
- Ki [3]: 32 nM
- IC50 (Panc 02.03): 540 nM
- IC50 (SK-BR-3): 132 nM
- IC50 [4]: 612 nM
- IC50 (T84): 89 nM
- IC50 [5]: 53 nM
- IC50 (MIA PaCa-2): 17 nM
- inhibition in vivo at 7.5 mg/kg (HCT-116 [6]): 64%
- inhibition (HEK293): Active
- concentration at 216 h [7]: 37 ng/mL
- Ki [8]: 11 nM
- IC50 [9]: 34 nM
- inhibition [10]: 71%
- IC50 (NCI-H1703): 4.4 nM
- Activity (HCT-116 [11]): Active
- IC50 [12]: 24.2 nM
- IC50 (PaTu 8988t): 73 nM
- IC50 (DLD-1): 10 µM
- IC50 [13]: 5.7 nM
- IC50 (Calu-1): 167 nM
- Activity (HCT-116 [14]): Active
- IC50 [15]: 59.2 nM
- IC50 (HCC1395): 1.6 nM

— ChEMBL document CHEMBL5678802, “Small-molecule p21-activated kinase inhibitor PF-3758309 is a potent inhibitor of oncogenic signaling and tumor growth” (Proc Natl Acad Sci U S A, 2010)
